Assay results reported in publication PMC2842482 (ACS chemical biology, 2010).
Values joined by “and” are separate entries in the source; they are usually repeats but may differ in a detail not shown here. Equal entries are not always repeated. Where two headings read alike, the source gives them in different places.

What was measured:
Co-hArgI = target: T1, Co-hArgI (Homo sapiens, UniProt P05089); assay: Inhibition of Co-hArgI by L-Orn and L-Leu; assay type: biochemical
T1 sequence (P05089 1-322): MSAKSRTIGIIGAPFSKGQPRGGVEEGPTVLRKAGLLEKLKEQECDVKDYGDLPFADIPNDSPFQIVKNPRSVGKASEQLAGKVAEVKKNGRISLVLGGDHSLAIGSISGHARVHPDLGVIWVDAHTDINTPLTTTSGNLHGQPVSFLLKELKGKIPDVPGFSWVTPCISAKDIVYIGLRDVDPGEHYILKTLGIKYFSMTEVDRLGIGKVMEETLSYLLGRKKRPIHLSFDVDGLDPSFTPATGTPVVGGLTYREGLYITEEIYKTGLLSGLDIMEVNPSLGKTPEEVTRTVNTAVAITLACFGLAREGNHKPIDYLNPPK

Mn-hArgI = target: T2, Mn-hArgI (Homo sapiens, UniProt P05089); assay: Inhibition of Mn-hArgI by L-Orn and L-Leu; assay type: biochemical
T2 sequence (P05089 1-322): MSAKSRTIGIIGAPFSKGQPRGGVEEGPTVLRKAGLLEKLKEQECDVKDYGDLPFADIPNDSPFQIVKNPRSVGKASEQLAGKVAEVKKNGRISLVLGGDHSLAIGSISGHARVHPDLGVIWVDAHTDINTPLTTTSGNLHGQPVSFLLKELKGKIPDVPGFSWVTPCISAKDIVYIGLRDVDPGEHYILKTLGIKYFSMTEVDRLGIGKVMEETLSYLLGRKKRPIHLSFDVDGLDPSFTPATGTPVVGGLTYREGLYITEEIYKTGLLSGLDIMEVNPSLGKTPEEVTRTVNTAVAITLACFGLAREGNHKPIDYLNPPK

[1] = aqueous solution; cited from earlier work
rat Arginase I = rat Arginase I at pH 9.0; cited from earlier work
hArgII = settings: cited from earlier work
[2] = cited from earlier work
[3] = Serum stability in pooled human serum; assay type: in vitro ADME; settings: 1 μM enzyme, 37 °C
In short: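 Purified His-tagged hArgI (E. coli BL21, IMAC, metal-loaded with 10 mM CoCl2 or MnSO4, 15 min at 50–55 °C) added at 1 µM to pooled human serum at 37 °C. Aliquots taken at time points and tested in triplicate for hydrolysis of 1 mM L-Arg. Rate versus time fitted to a single exponential or a biphasic decay model to give t1/2.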

melanoma cell line A375 = settings: for IC50: A375 melanoma cells, MTT
[4] = Steady-state kinetics of L-Arg hydrolysis by purified hArgI; assay type: biochemical; settings: for kcat: hydrolysis of L-Arg, 100 mM Hepes buffer; for Fold change KM L-Arg: pH 7.4 vs pH 8.5; for Km: read-out: KM L-Arg
In short: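 His6-TEV-tagged human ArgI expressed in E. coli BL21 and IMAC-purified. Loaded with 10 mM CoCl2 or MnSO4 (15 min, 50–55 °C), then exchanged into 100 mM HEPES/10% glycerol, pH 7.4. Concentration taken from A280 in 6 M guanidinium. Enzyme-started reactions quenched with 12 N HCl after 30 s. Urea derivatised with DAMO/thiosemicarbazide/Fe3+ (COLDER) by 15 min boiling, read at A530 with L-Arg blanks. At least triplicate; Michaelis–Menten fit.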

[5] = pH rate dependence of manganese and cobalt arginase; assay type: biochemical; settings: for apparent pKa of kcat vs pH (one-pKa model) / apparent pKa of 1/KM vs pH, lower pKa / apparent pKa of 1/KM vs pH, upper pKa: 37 °C; for apparent pKa of kcat vs pH (one-pKa model): Co-hArgI value tentative; for apparent pKa of 1/KM vs pH, lower pKa / apparent pKa of 1/KM vs pH, upper pKa: bell shaped curve; for ascending limb pKa of kcat/KM vs pH (fit) / descending limb pKa of kcat/KM vs pH (fit): two pKa Henderson-Hasselbach model
In short: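 Mn- or Co-substituted enzyme assayed at 37 °C, at least in triplicate, in 100 mM buffers: acetate (pH 5–5.5), MES (6–6.5), HEPES (7–7.8), Tris (8–9), Capso (9–10.5). L-Arg ranged 30 µM–80 mM depending on pH. Michaelis–Menten fits gave kcat and KM. kcat/KM versus pH fitted to a Henderson–Hasselbalch form for ascending and descending pKa, with Segel correction. Log kcat and 1/KM plotted versus pH.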

[6] = tested on: hepatocellular carcinoma cell line, Hep3b; assay: In vitro cytotoxicity; assay type: cell-based, human
[7] = Thermal denaturation by circular dichroism; assay type: physicochemical; settings: 100 mM phosphate buffer, pH 7.4, θ222
In short: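 Co-substituted enzyme at 6 µM in 100 mM phosphate, pH 7.4. Molar ellipticity at 222 nm monitored from 25 to 90 °C. Fraction denatured calculated as the ratio to the ellipticity of fully unfolded protein. Data fitted to a modified logistic equation for the transition midpoint.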

[8] = Kinetics of deactivation in HEPES buffer with added Co^2+; assay type: physicochemical; settings: 100 mM HEPES, pH 7.4, 37 °C, in the presence of 500 μM Co^2+
[9] = rat enzyme; cited from earlier work

NCCC[C@H](N)C(=O)O [L-Orn, L-Ornithine]
Ki (Co-hArgI; read-out: Ki L-Orn, pH 7.4): 76 ± 16 µM
Ki (Co-hArgI; read-out: Ki L-Orn, pH 8.5): 50 ± 7 µM
Ki (Co-hArgI; read-out: Ki L-Orn, pH 8.5, 37 °C): 64 ± 9 µM
Ki (Mn-hArgI; read-out: Ki L-Orn, pH 7.4): 2400 µM
Ki (Mn-hArgI; read-out: Ki L-Orn, pH 8.5): 530 ± 60 µM

NC(N)=NCCN1CCNCCNCCNCC1.[Zn+2]
apparent pKa of guanidinium deprotonation [1]: 5.9

NCCCC[C@H](N)C(=O)O [L-Lys]
Ki (rat Arginase I): 900 µM

CC(C)C[C@H](N)C(=O)O [L-Leu, L-Leucine]
Ki (Co-hArgI; Ki L-Leu, pH 7.4): 480 ± 50 µM
Ki (Co-hArgI; Ki L-Leu, pH 8.5): 1300 µM
Fold change Ki L-Leu (Co-hArgI; pH 7.4 vs pH 8.5): (2.7) fold
Ki (hArgII): 1000 ± 100 µM
Ki (Mn-hArgI; Ki L-Leu, pH 7.4): 390 ± 40 µM
Ki (Mn-hArgI; Ki L-Leu, pH 8.5): 640 ± 40 µM
Fold change Ki L-Leu (Mn-hArgI; pH 7.4 vs pH 8.5): (1.6) fold

B1: bovine carboxypeptidase A: bovine carboxypeptidase A with Mn^2+ or Co^2+ as cofactor (protein, UniProt P00730 111-419, looked up)
Carboxypeptidase A1: ARSTNTFNYATYHTLDEIYDFMDLLVAEHPQLVSKLQIGRSYEGRPIYVLKFSTGGSNRPAIWIDLGIHSREWITQATGVWFAKKFTEDYGQDPSFTAILDSMDIFLEIVTNPDGFAFTHSQNRLWRKTRSVTSSSLCVGVDANRNWDAGFGKAGASSSPCSETYHGKYANSEVEVKSIVDFVKDHGNFKAFLSIHSYSQLLLYPYGYTTQSIPDKTELNQVAKSAVEALKSLYGTSYKYGSIITTIYQASGGSIDWSYNQGIKYSFTFELRDTGRYGFLLPASQIIPTAQETWLGVLTIMEHTLNNLY
modifications: Mn2+ or Co2+ cofactor
acidic limb kinetic pKa ([2]; Co^2+ substitution): 5.3
acidic limb kinetic pKa ([2]; Mn^2+ as a cofactor): 6.4

B2: metallo-β-lactamase from B. cereus: metallo-β-lactamase from B. cereus with Mn^2+ or Co^2+ cofactor (protein, UniProt P04190 31-257, looked up)
Metallo-beta-lactamase type 2: SQKVEKTVIKNETGTISISQLNKNVWVHTELGSFNGEAVPSNGLVLNTSKGLVLVDSSWDDKLTKELIEMVEKKFQKRVTDVIITHAHADRIGGIKTLKERGIKAHSTALTAELAKKNGYEEPLGDLQTVTNLKFGNMKVETFYPGKGHTEDNIVVWLPQYNILVGGCLVKSTSAKDLGNVADAYVNEWSTSIENVLKRYRNINAVVPGHGEVGDKGLLLHTLDLLK
modifications: Mn2+ or Co2+ cofactor
pKa ([2]; Co^2+ as the cofactor): 6.9
pKa ([2]; with Mn^2+): 8.4

B3: Mn-hArgI: recombinant human Arginase I with the native di-nuclear Mn^2+ cofactor (protein, UniProt P05089 1-322, looked up)
Arginase-1: MSAKSRTIGIIGAPFSKGQPRGGVEEGPTVLRKAGLLEKLKEQECDVKDYGDLPFADIPNDSPFQIVKNPRSVGKASEQLAGKVAEVKKNGRISLVLGGDHSLAIGSISGHARVHPDLGVIWVDAHTDINTPLTTTSGNLHGQPVSFLLKELKGKIPDVPGFSWVTPCISAKDIVYIGLRDVDPGEHYILKTLGIKYFSMTEVDRLGIGKVMEETLSYLLGRKKRPIHLSFDVDGLDPSFTPATGTPVVGGLTYREGLYITEEIYKTGLLSGLDIMEVNPSLGKTPEEVTRTVNTAVAITLACFGLAREGNHKPIDYLNPPK
modifications: Mn2+ cofactor
t½ of activity (single exponential loss) [3]: 4.8 ± 0.8 h
IC50 (melanoma cell line A375): 0.0041 ± 0.0001 µM
kcat ([4]; pH 7.4, 37 °C): 300 ± 12 s⁻¹ and 300 s⁻¹
Fold change KM L-Arg [4]: (1. 4) fold
Km ([4]; pH 7.4, 37 °C, listed as Mn-ArgI): 2330 µM
Km ([4]; pH 8.5): 1600 µM
apparent pKa of kcat vs pH (one-pKa model) [5]: 8.1 ± 0.05
apparent pKa of 1/KM vs pH, lower pKa [5]: 7.1 ± 0.1 and 7.1
apparent pKa of 1/KM vs pH, upper pKa [5]: 10.7 ± 0.3 and 10.7
fold increase of rate (kcat) with pH ([5]; over the pH range studied (log slope = 0.5)): more than 30 fold
log kcat slope ([5]; pH 6 to pH 8.5): 0.5
ascending limb pKa of kcat/KM vs pH (fit) [5]: 8.4 ± 0.1
descending limb pKa of kcat/KM vs pH (fit) [5]: 11.0 ± 0.1

B4: Co-hArgI: Co^2+ substituted human Arginase I, recombinant, His6-tagged, expressed in E. coli (protein, UniProt P05089 1-322, looked up)
Arginase-1: MSAKSRTIGIIGAPFSKGQPRGGVEEGPTVLRKAGLLEKLKEQECDVKDYGDLPFADIPNDSPFQIVKNPRSVGKASEQLAGKVAEVKKNGRISLVLGGDHSLAIGSISGHARVHPDLGVIWVDAHTDINTPLTTTSGNLHGQPVSFLLKELKGKIPDVPGFSWVTPCISAKDIVYIGLRDVDPGEHYILKTLGIKYFSMTEVDRLGIGKVMEETLSYLLGRKKRPIHLSFDVDGLDPSFTPATGTPVVGGLTYREGLYITEEIYKTGLLSGLDIMEVNPSLGKTPEEVTRTVNTAVAITLACFGLAREGNHKPIDYLNPPK
modifications: Co2+ substituted; His6 tag
fold lower IC50 than Mn-hArgI ([6]; Hep3b): 15 fold
fold lower IC50 value ([6]; human hepatocellular carcinoma and melanoma cell lines): 12-15 fold
TM (mid-point temperature for unfolding) [7]: 74 °C
fold increase in cytotoxicity vs Mn-hArgI (melanoma cell line A375): ~ 13 fold
IC50 (melanoma cell line A375): 0.00032 ± 6e-05 µM
t½ of activity (monophasic sigmoidal loss) [8]: 45 ± 2 h
kcat ([4]; pH 7.4, 37 °C): 240 ± 14 s⁻¹ and 240 s⁻¹
Fold change KM L-Arg [4]: (1.4) fold
Km ([4]; pH 7.4, 37 °C): 190 ± 40 µM
Km ([4]; pH 8.5): 140 ± 10 µM
apparent pKa of kcat vs pH (one-pKa model) [5]: 5.2 ± 0.1
apparent pKa of 1/KM vs pH, lower pKa [5]: 7.2 ± 0.1
apparent pKa of 1/KM vs pH, upper pKa [5]: 9.7 ± 0.1 and 9.7
log kcat slope ([5]; pH 5 - 6): 0.43
log kcat slope ([5]; pH 6 – 10.5): ~ 0.03 and 0.03
ascending limb pKa of kcat/KM vs pH (fit) [5]: 7.4 ± 0.1
descending limb pKa of kcat/KM vs pH (fit) [5]: 10.0 ± 0.1

B5: rat Mn-ArgI: rat Arginase I with Mn^2+, literature comparator (protein, UniProt P07824 1-323, looked up)
Arginase-1: MSSKPKPIEIIGAPFSKGQPRGGVEKGPAALRKAGLVEKLKETEYNVRDHGDLAFVDVPNDSPFQIVKNPRSVGKANEQLAAVVAETQKNGTISVVLGGDHSMAIGSISGHARVHPDLCVIWVDAHTDINTPLTTSSGNLHGQPVAFLLKELKGKFPDVPGFSWVTPCISAKDIVYIGLRDVDPGEHYIIKTLGIKYFSMTEVDKLGIGKVMEETFSYLLGRKKRPIHLSFDVDGLDPVFTPATGTPVVGGLSYREGLYITEEIYKTGLLSGLDIMEVNPTLGKTPEEVTRTVNTAVALTLSCFGTKREGNHKPETDYLKPPK
modifications: Mn2+ cofactor
TM [9]: 75 °C
